# Test results published in ChEMBL document CHEMBL5260840 (J Med Chem, 2019).
# Key:
# [1] = target: T1, DDB1- and CUL4-associated factor 15/Bromodomain-containing protein 9 (Homo sapiens) (UniProt Q9H8M2+Q66K64); test: PROTAC activity at DCAF15/BRD9 in human HeLa cells assessed as remaining BRD9 protein level at 1 uM incubated for 4 hrs by Western blot analysis relative to control; type: cell-based
# [2] = target: T2, DDB1- and CUL4-associated factor 15/Bromodomain-containing protein 7 (Homo sapiens) (UniProt Q9NPI1+Q66K64); test: PROTAC activity at DCAF15/BRD7 in human HeLa cells assessed as remaining BRD7 protein level at 1 uM incubated for 16 hrs by Western blot analysis relative to control; type: cell-based
# [3] = target: T1, DDB1- and CUL4-associated factor 15/Bromodomain-containing protein 9 (Homo sapiens); test: PROTAC activity at DCAF15/BRD9 in human HeLa cells assessed as remaining BRD9 protein level at 1 uM incubated for 16 hrs by Western blot analysis relative to control; type: cell-based
# [4] = target: T2, DDB1- and CUL4-associated factor 15/Bromodomain-containing protein 7 (Homo sapiens); test: PROTAC activity at DCAF15/BRD7 in human HeLa cells assessed as remaining BRD7 protein level at 1 uM incubated for 4 hrs by Western blot analysis relative to control; type: cell-based
# [5] = target: T3, von Hippel-Lindau disease tumor suppressor/Bromodomain-containing protein 7 (Homo sapiens) (UniProt Q9NPI1+P40337); test: PROTAC activity at VHL/BRD7 in human HeLa cells assessed as protein degradation at 1 uM incubated for 4 hrs by Western blot analysis relative to control; type: cell-based
# [6] = target: T4, von Hippel-Lindau disease tumor suppressor/Bromodomain-containing protein 9 (Homo sapiens) (UniProt Q9H8M2+P40337); test: PROTAC activity at VHL/BRD9 in human HeLa cells assessed as protein degradation at 1 uM incubated for 16 hrs by Western blot analysis relative to control; type: cell-based
# Procedure, shortened: (§1)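 HeLa cells treated with compound for the stated time before harvest; BRD9, BRD7 and β-actin detected by Western blot with β-actin loading control; band intensities quantified.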
# [7] = target: T5, Von Hippel-Lindau disease tumor suppressor/Elongin B/Elongin C (Homo sapiens) (UniProt P40337+Q15370+Q15369); test: Negative co-operative binding affinity to 6His-tagged human VHL/ElonginC/ElonginB expressed in Escherichia coli BL21 (DE3) cells assessed as change in entropy in the presence of BRD9-BD as complex with compound by ITC analysis
# [8] = target: T5, Von Hippel-Lindau disease tumor suppressor/Elongin B/Elongin C (Homo sapiens); test: Binding affinity to 6His-tagged human VHL/ElonginC/ElonginB expressed in Escherichia coli BL21 (DE3) cells assessed as change in entropy by ITC analysis
# [9] = target: T3, von Hippel-Lindau disease tumor suppressor/Bromodomain-containing protein 7 (Homo sapiens); test: PROTAC activity at VHL/BRD7 in human HeLa cells assessed as protein degradation at 1 uM incubated for 16 hrs by Western blot analysis relative to control; type: cell-based
# [10] = target: T3, von Hippel-Lindau disease tumor suppressor/Bromodomain-containing protein 7 (Homo sapiens); test: PROTAC activity at VHL/BRD7 in human HeLa cells assessed as remaining BRD7 protein level at 1 uM incubated for 16 hrs by Western blot analysis relative to control; type: cell-based
# [11] = target: T6, Bromodomain-containing protein 9 (Homo sapiens) (UniProt Q9H8M2); test: Binding affinity to 6His-tagged human BRD9 bromodomain (134 to 239 residues) expressed in Escherichia coli BL21 (DE3) cells assessed as change in entropy by ITC analysis
# T6 sequence (whole entry): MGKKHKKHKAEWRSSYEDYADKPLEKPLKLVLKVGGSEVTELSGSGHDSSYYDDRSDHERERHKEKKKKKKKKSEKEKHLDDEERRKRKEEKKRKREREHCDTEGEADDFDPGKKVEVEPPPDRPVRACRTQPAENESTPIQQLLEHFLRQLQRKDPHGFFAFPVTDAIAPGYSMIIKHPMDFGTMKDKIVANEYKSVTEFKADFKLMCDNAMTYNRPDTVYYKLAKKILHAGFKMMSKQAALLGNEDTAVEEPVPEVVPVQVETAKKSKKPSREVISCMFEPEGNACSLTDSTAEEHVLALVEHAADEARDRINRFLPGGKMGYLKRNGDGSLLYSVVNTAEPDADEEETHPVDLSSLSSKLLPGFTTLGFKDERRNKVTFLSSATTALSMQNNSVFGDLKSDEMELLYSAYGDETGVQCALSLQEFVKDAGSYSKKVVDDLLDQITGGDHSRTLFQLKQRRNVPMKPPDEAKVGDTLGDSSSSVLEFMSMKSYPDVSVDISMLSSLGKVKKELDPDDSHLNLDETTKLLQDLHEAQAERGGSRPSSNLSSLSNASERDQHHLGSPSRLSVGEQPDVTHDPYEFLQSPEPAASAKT
# [12] = target: T4, von Hippel-Lindau disease tumor suppressor/Bromodomain-containing protein 9 (Homo sapiens); test: PROTAC activity at VHL/BRD9 in human HeLa cells assessed as remaining BRD9 protein level at 1 uM incubated for 16 hrs by Western blot analysis relative to control; type: cell-based; procedure, shortened: as §1
# [13] = target: T6, Bromodomain-containing protein 9 (Homo sapiens); test: Binding affinity to 6His-tagged human BRD9 bromodomain (134 to 239 residues) expressed in Escherichia coli BL21 (DE3) cells assessed as change in enthalpy by ITC analysis
# [14] = target: T5, Von Hippel-Lindau disease tumor suppressor/Elongin B/Elongin C (Homo sapiens); test: Co-operative binding affinity to 6His-tagged human VHL/ElonginC/ElonginB expressed in Escherichia coli BL21 (DE3) cells assessed as maximal intensity in the presence of BRD9-BD as complex with compound incubated for 1 hrs by AlphaLISA proximity assay
# [15] = target: T5, Von Hippel-Lindau disease tumor suppressor/Elongin B/Elongin C (Homo sapiens); test: Negative co-operative binding affinity to 6His-tagged human VHL/ElonginC/ElonginB expressed in Escherichia coli BL21 (DE3) cells assessed as change in enthalpy in the presence of BRD9-BD as complex with compound by ITC analysis
# [16] = target: T3, von Hippel-Lindau disease tumor suppressor/Bromodomain-containing protein 7 (Homo sapiens); test: PROTAC activity at VHL/BRD7 in human HeLa cells assessed as remaining BRD7 protein level at 1 uM incubated for 4 hrs by Western blot analysis relative to control; type: cell-based
# [17] = target: T6, Bromodomain-containing protein 9 (Homo sapiens); test: Binding affinity to 6His-tagged human BRD9 bromodomain (134 to 239 residues) expressed in Escherichia coli BL21 (DE3) cells assessed as gibbs free energy change by ITC analysis
# [18] = target: T5, Von Hippel-Lindau disease tumor suppressor/Elongin B/Elongin C (Homo sapiens); test: Negative co-operative binding affinity to 6His-tagged human VHL/ElonginC/ElonginB expressed in Escherichia coli BL21 (DE3) cells assessed as total gibb's free energy change in the presence of BRD9-BD as complex with compound by ITC analysis
# [19] = target: T5, Von Hippel-Lindau disease tumor suppressor/Elongin B/Elongin C (Homo sapiens); test: Binding affinity to 6His-tagged human VHL/ElonginC/ElonginB expressed in Escherichia coli BL21 (DE3) cells assessed as change in enthalpy by ITC analysis
# [20] = target: T4, von Hippel-Lindau disease tumor suppressor/Bromodomain-containing protein 9 (Homo sapiens); test: PROTAC activity at VHL/BRD9 in human HeLa cells assessed as protein degradation at 1 uM incubated for 4 hrs by Western blot analysis relative to control; type: cell-based; procedure, shortened: as §1
# T4 sequence (P40337 whole entry, looked up, one chain of several): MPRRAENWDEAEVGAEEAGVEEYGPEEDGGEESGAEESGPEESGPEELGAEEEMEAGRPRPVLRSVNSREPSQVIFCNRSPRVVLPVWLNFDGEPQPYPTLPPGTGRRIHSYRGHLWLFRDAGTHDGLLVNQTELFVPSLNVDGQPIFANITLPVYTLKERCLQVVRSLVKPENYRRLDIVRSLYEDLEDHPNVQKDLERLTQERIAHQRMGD
# T5 sequence (P40337 whole entry, looked up): as the sequence (P40337 whole entry, looked up, one chain of several) above
# T5 sequence (Q15369 whole entry, looked up): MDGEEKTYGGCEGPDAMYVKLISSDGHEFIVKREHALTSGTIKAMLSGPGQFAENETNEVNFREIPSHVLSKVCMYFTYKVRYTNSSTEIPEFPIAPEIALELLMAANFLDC
# T5 sequence (Q15370 whole entry, looked up): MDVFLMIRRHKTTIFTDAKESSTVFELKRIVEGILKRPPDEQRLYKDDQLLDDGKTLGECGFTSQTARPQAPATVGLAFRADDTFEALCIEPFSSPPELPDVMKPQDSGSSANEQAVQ
# T3 sequence (P40337 whole entry, looked up): as the sequence (P40337 whole entry, looked up, one chain of several) above
# T3 sequence (Q9NPI1 whole entry, looked up): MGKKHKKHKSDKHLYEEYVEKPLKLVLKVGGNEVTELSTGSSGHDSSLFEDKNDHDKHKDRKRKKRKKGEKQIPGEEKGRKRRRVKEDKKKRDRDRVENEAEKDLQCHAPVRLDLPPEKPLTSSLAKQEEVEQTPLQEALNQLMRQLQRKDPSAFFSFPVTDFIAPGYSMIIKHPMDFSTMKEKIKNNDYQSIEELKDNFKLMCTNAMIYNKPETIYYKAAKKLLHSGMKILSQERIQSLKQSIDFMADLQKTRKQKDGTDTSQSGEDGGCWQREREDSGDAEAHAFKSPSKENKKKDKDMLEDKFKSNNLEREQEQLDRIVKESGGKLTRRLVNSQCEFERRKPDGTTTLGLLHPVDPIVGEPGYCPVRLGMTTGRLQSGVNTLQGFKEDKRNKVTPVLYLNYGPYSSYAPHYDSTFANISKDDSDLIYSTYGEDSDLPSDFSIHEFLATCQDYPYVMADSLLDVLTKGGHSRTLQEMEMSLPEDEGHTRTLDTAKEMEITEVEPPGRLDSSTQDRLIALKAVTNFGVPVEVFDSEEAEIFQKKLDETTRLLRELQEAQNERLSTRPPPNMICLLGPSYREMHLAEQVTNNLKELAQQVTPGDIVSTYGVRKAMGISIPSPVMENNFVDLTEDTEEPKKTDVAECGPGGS
# T1 sequence (Q66K64 whole entry, looked up, one chain of several): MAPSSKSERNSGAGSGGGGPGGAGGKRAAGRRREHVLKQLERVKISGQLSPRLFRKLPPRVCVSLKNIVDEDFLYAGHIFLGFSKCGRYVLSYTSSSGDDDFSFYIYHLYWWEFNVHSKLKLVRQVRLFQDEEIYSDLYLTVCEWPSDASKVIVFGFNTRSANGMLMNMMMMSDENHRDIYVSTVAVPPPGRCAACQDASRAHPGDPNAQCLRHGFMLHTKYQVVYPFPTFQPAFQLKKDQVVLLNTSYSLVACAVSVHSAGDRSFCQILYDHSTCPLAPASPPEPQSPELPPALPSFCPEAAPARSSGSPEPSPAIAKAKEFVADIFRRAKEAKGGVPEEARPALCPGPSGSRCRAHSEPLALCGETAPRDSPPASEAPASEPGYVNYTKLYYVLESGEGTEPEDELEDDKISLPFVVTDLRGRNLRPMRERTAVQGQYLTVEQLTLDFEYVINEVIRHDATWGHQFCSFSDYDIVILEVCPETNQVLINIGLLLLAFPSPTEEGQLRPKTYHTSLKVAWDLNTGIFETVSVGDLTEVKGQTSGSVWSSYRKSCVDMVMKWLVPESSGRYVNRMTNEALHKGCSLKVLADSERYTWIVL
# T2 sequence (Q66K64 whole entry, looked up): as the sequence (Q66K64 whole entry, looked up, one chain of several) above
# T2 sequence (Q9NPI1 whole entry, looked up): as the sequence (Q9NPI1 whole entry, looked up) above
Structure (SMILES),Activity [1] [%],Activity [2] [%],Activity [3] [%],Activity [4] [%],Activity [5] [%],Activity [6] [%],-TdeltaS [7] [kcal/mol],-TdeltaS [8] [kcal/mol],Activity [9] [%],Activity [10] [%],-TdeltaS [11] [kcal/mol],Activity [12] [%],deltaH [13] [kcal/mol],Activity [14],deltaH [15] [kcal/mol],Activity [16] [%],deltaG [17] [kcal/mol],deltaG [18] [kcal/mol],deltaH [19] [kcal/mol],Activity [20] [%]
COc1cc(-c2cn(C)c(=O)c3cnccc23)cc(OC)c1CN1CCN(CCOCCOCC(=O)NCc2ccc(S(=O)(=O)Nc3cccc4c(Cl)c[nH]c34)cc2)CC1,125,86,81,101,,,,,,,,,,,,,,,,
COc1cc(-c2cn(C)c(=O)c3cnccc23)cc(OC)c1CN1CCN(CCOCCOCC(=O)N[C@H](C(=O)N2C[C@H](O)C[C@H]2C(=O)NCc2ccc(-c3scnc3C)cc2)C(C)(C)C)CC1,,,,,20,30,-3.3,4.9,30,83,1.8,70,-12.5,1 10^6No_unit,-6.4,68,-10.7,-20.4,-15.2,20
COc1cc(-c2cn(C)c(=O)c3cnccc23)cc(OC)c1CN1CCN(CCOCCOCCOCCOCC(=O)N[C@H](C(=O)N2C[C@H](O)C[C@H]2C(=O)NCc2ccc(-c3scnc3C)cc2)C(C)(C)C)CC1,,,,,20,30,,,30,73,,78,,,,81,,,,20
